XBP1 UPR activ: activators of adaptive arm of unfolded protein response (XBP1); CHO-XBP1 luciferase reporter, IRE1-XBP1 UPR activation, luminescence; percent of tunicamycin response, DMSO as zero; activation, % at 20 µM; actives 0.33% (n = 330,000); AID 463104;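 active means versus positive control, 20 µM dose yields 30% or more activation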
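Test system: CHO-XBP1 luciferase reporter cells | Buffer or medium: Serum-containing F12 medium, 10% FBS | Schedule: 6 h compound exposure at 37 °C, 5% CO2 | Detection: Steady-Glo luciferase glow luminescence, 10 min after reagent addition | Read-out basis: Activation, % of tunicamycin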
TIM10 inh: inhibits growth of TIM10 yeast strain; S. cerevisiae TIM10 strain growth, BacTiter-Glo luminescence, 24 h; inhibition, % at 10 µM; actives 1.4% (n = 330,000); AID 463195;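 active means inhibition of 40% or more at the single tested concentration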;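 further: wild-type TIM10 isogenic control strain grown at permissive 25 °C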
CHOP UPR activ: apoptotic UPR (CHOP) activation; CHO-CHOP luciferase reporter, luminescence; percent of tunicamycin response over DMSO baseline; activation, % at 10 µM; actives 0.34% (n = 330,000); AID 449763;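 active means at 10 µM dose, activation of 40% or more, normalized to positive control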
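System: CHO-CHOP luciferase reporter cell line; amount: 500 cells/well; buffer or medium: F12 medium containing 10% fetal bovine serum; incubation: 6 h compound exposure at 37 °C after overnight seeding; measured by: luciferase luminescence after 10 min with Steady-Glo reagent; evaluation: % reporter activation, DMSO baseline versus tunicamycin full activation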
tim10-1 inh: tim10-1 yeast growth inhibition; inhibition, % at 20 µM; AID 463190; actives 2.2% (n = 330,000); S. cerevisiae tim10-1 ts strain growth, BacTiter-Glo, 24 h;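 active means inhibition of at least 40%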;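 further: mutant grown at 25 °C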
tim23-1 inh: growth inhibitors of tim23-1 mutant yeast; S. cerevisiae tim23-1 growth, BacTiter-Glo luminescence, 24 h; inhibition, % at 20 µM; actives 1.3% (n = 330,000); AID 463212;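 active means growth inhibition of the mutant yeast at or above 50%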;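 further: temperature-sensitive mutant grown at 25 °C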
tim10-1 conf: confirmation of tim10-1 mutant yeast growth inhibitors. inhibition, % at 20 µM. AID 463213. actives 56% (n = 7,400). shares compounds with tim10-1 inh. S. cerevisiae tim10-1 ts strain growth, BacTiter-Glo, 24 h;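 active means inhibition of yeast growth at or above a set limit in either of two repeat tests at 20 µM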;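 further: tim10-1 mutant grown at permissive 25 °C to find synthetic lethal compounds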
tim10 confirm: TIM10 yeast growth inhibition, confirmed. shares compounds with TIM10 inh. S. cerevisiae tim10 strain growth, BacTiter-Glo luminescence, 24 h. inhibition, % at 10 µM. actives 63% (n = 4,600);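 active means inhibition of yeast growth at or above a set limit in either of two replicates at 10 µM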; further: this counterscreen used the strain with wild-type TIM10
tim23-1 confirm: confirmation of tim23-1 mutant yeast growth inhibitors; shares compounds with tim23-1 inh; inhibition, % at 20 µM; actives 83% (n = 4,400); AID 463218; S. cerevisiae tim23-1 growth, BacTiter-Glo luminescence, 24 h;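 active means inhibition above about 39% in either of two replicate wells at 20 µM, limit read from the data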;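 further: temperature-sensitive tim23-1 mutant grown at 25 °C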
Numbers stand for hits. Compounds with a hit are over-represented: about 3.9% of the library has one in this group of screens.

O=C(N/N=C/c1cc(Br)c(Br)o1)c1ccc2c(c1)OCCO2 was read as XBP1 UPR activ inactive, TIM10 inh 57, CHOP UPR activ inactive, tim10-1 inh 65, tim23-1 inh 53, tim10-1 conf 53, tim10 confirm 59 and tim23-1 confirm 80.
Screening COc1ccc(S(=O)(=O)NCc2ccc(C)cc2)cc1 returned XBP1 UPR activ inactive, TIM10 inh inactive, CHOP UPR activ inactive, tim10-1 inh 47.8, tim23-1 inh 56.2, tim10-1 conf inactive and tim23-1 confirm 43.4.
For O=C(Nc1cccc(Cl)c1)N1CCCC1 the results were XBP1 UPR activ inactive, TIM10 inh 47.0, CHOP UPR activ inactive, tim10-1 inh inactive, tim23-1 inh 50.6, tim10 confirm inactive and tim23-1 confirm 73.2.
Cc1cc(=O)oc2c(C)c(OCC(=O)NCCCN3CCOCC3)ccc12 was read as XBP1 UPR activ inactive, TIM10 inh inactive, CHOP UPR activ inactive, tim10-1 inh inactive and tim23-1 inh inactive.
CN(Cc1ccccc1)C(=O)c1cn(C)c2ccc(S(=O)(=O)N3CCCC3)cc2c1=O was read as XBP1 UPR activ inactive, TIM10 inh inactive, CHOP UPR activ inactive, tim10-1 inh inactive and tim23-1 inh inactive.
For CC[C@@H]1C/C=C\Cc2ccccc2[C@H](C(=O)C[C@@H](O)CC(C)=O)OC1=O the results were XBP1 UPR activ inactive, TIM10 inh inactive, CHOP UPR activ inactive, tim10-1 inh 54, tim23-1 inh 52, tim10-1 conf 53 and tim23-1 confirm 49.
`O=C(Cn1nc(Cl)nc1Cl)c1cc2ccccc2oc1=O` gave XBP1 UPR activ inactive, TIM10 inh 57.0, CHOP UPR activ inactive, tim10-1 inh 59.3, tim23-1 inh 71.9, tim10-1 conf 52.9, tim10 confirm 43.5 and tim23-1 confirm 68.9.
CCc1ccc(NCc2cc3c(C)nn(-c4ccccc4)c3[nH]c2=O)cc1 was read as XBP1 UPR activ inactive, TIM10 inh inactive, CHOP UPR activ inactive, tim10-1 inh inactive and tim23-1 inh inactive.
Screening Cc1cccc(C(=O)NCCNc2nc3cc(C)c(C)cc3cc2C)c1 returned XBP1 UPR activ inactive, TIM10 inh 45.1, CHOP UPR activ inactive, tim10-1 inh inactive, tim23-1 inh inactive and tim10 confirm 39.4.
COc1ccc(C(=O)CCN2CCCCCC2)cc1 was read as XBP1 UPR activ inactive, TIM10 inh inactive, CHOP UPR activ inactive, tim10-1 inh inactive and tim23-1 inh inactive.
Screening COCCN(Cc1nc2ccccc2c(=O)[nH]1)C(=O)COc1ccccc1-c1ccccc1 returned XBP1 UPR activ inactive, TIM10 inh inactive, CHOP UPR activ inactive, tim10-1 inh inactive and tim23-1 inh inactive.
`CC(C)(C)N(Cc1ccccc1)C(=O)COC(=O)c1ccc([N+](=O)[O-])o1` gave XBP1 UPR activ inactive, TIM10 inh inactive, CHOP UPR activ inactive, tim10-1 inh 45, tim23-1 inh 53, tim10-1 conf inactive and tim23-1 confirm 46.
`CC(C)N(C(=S)NC1CCCCC1)c1ccccc1` gave XBP1 UPR activ inactive, TIM10 inh inactive, CHOP UPR activ inactive, tim10-1 inh inactive and tim23-1 inh inactive.
Cn1c(C(=O)Nc2ccc3c(c2)OCCO3)cc2sccc21 was read as XBP1 UPR activ inactive, TIM10 inh 55.7, CHOP UPR activ inactive, tim10-1 inh inactive, tim23-1 inh 56.2, tim10 confirm inactive and tim23-1 confirm 43.5.
Screening CCOc1cc(/C=C2\C(=O)N(c3cccc(C(F)(F)F)c3)C(=O)c3ccccc32)ccc1O returned XBP1 UPR activ inactive, TIM10 inh inactive, CHOP UPR activ inactive, tim10-1 inh 42, tim23-1 inh 65, tim10-1 conf 34 and tim23-1 confirm 47.
COc1ccc(CCNC(=O)c2ccc3c(c2)OCCO3)cc1 was read as XBP1 UPR activ inactive, TIM10 inh inactive, CHOP UPR activ inactive, tim10-1 inh inactive and tim23-1 inh inactive.
`CCN(C(=O)c1c(C)noc1C)c1c(N)n(Cc2ccccc2)c(=O)[nH]c1=O` gave XBP1 UPR activ inactive, TIM10 inh inactive, CHOP UPR activ inactive, tim10-1 inh inactive and tim23-1 inh inactive.
O=C(NC(=S)N1CCCc2ccccc21)c1ccco1 was read as XBP1 UPR activ inactive, TIM10 inh inactive, CHOP UPR activ inactive, tim10-1 inh inactive and tim23-1 inh inactive.
`COC(C/C=C\C(=O)[C@@H](C)OCc1ccccc1)OC` gave XBP1 UPR activ inactive, TIM10 inh inactive, CHOP UPR activ inactive, tim10-1 inh 41, tim23-1 inh 52, tim10-1 conf inactive and tim23-1 confirm 45.
O=C(Nc1ccc(Cl)c(S(=O)(=O)Nc2ccccc2Cl)c1)c1cccs1 was read as XBP1 UPR activ inactive, TIM10 inh 44.7, CHOP UPR activ inactive, tim10-1 inh inactive, tim23-1 inh 52.9, tim10 confirm 46.0 and tim23-1 confirm 69.0.
Nc1cc(OC(=O)c2cccs2)nn1S(=O)(=O)c1ccc(F)cc1 was read as XBP1 UPR activ inactive, TIM10 inh 53, CHOP UPR activ inactive, tim10-1 inh 41, tim23-1 inh inactive, tim10-1 conf 31 and tim10 confirm inactive.
Screening COc1cccc(-c2ccc(SCC(=O)c3ccccc3)nn2)c1 returned XBP1 UPR activ inactive, TIM10 inh 41.7, CHOP UPR activ inactive, tim10-1 inh inactive, tim23-1 inh inactive and tim10 confirm 42.0.
CN(C)C(=O)c1ccc2c(c1[N+](=O)[O-])C(=O)c1ccccc1C2=O was read as XBP1 UPR activ inactive, TIM10 inh 69, CHOP UPR activ inactive, tim10-1 inh 71, tim23-1 inh 61, tim10-1 conf 61, tim10 confirm 63 and tim23-1 confirm 58.
For Cc1ccc(NCc2nc3ccccc3n2CCOc2ccccc2)cc1 the results were XBP1 UPR activ inactive, TIM10 inh inactive, CHOP UPR activ inactive, tim10-1 inh 44, tim23-1 inh 57, tim10-1 conf inactive and tim23-1 confirm 74.
CC(=O)/C=C/c1ccccc1Oc1c(F)c(F)nc(F)c1F was read as XBP1 UPR activ inactive, TIM10 inh inactive, CHOP UPR activ inactive, tim10-1 inh 45, tim23-1 inh 54, tim10-1 conf 41 and tim23-1 confirm 40.
